Results collected from several papers.
Each line is one published result; the experiments were not run side by side.
KIT D816H: Mast/stem cell growth factor receptor Kit (KIT, Homo sapiens, UniProt P10721, D816H)
KIT T670I/V559D: Mast/stem cell growth factor receptor Kit (KIT, Homo sapiens, UniProt P10721, T670I/V559D)
KIT V559D: Mast/stem cell growth factor receptor Kit (KIT, Homo sapiens, UniProt P10721, V559D)
KIT D816V: Mast/stem cell growth factor receptor Kit (KIT, Homo sapiens, UniProt P10721, D816V)
KIT autoinhibited: Mast/stem cell growth factor receptor Kit, autoinhibited (KIT, Homo sapiens, UniProt P10721)
KIT A829P: Mast/stem cell growth factor receptor Kit (KIT, Homo sapiens, UniProt P10721, A829P)
KIT L576P: Mast/stem cell growth factor receptor Kit (KIT, Homo sapiens, UniProt P10721, L576P)
KIT: Mast/stem cell growth factor receptor Kit (KIT, Homo sapiens, UniProt P10721)
KIT V559D/V654A: Mast/stem cell growth factor receptor Kit (KIT, Homo sapiens, UniProt P10721, V559D/V654A)

C=CC(=O)N1CCC(C(=O)NCC(=O)N2CCN(c3nc(-c4cnc(N)nc4C(F)F)nc(N4CCOCC4)n3)CC2)CC1  remaining binding (KIT D816H; binding; competition with immobilised ligand; 1 µM): 100%
N[C@H]1CCN(c2nccc(-c3cnn4ncccc34)n2)C1  remaining binding (KIT T670I/V559D; binding; 1 µM): 100%
COc1cnc(Nc2cccc(S(N)(=O)=O)c2)nc1N1CCN(c2ccccc2)CC1  remaining binding (KIT V559D; binding; competition with immobilised ligand; 1 µM): 94%
O=C(Nc1cccnn1)N1CC(C/C=C/c2cncc(Oc3ccc(C(F)(F)F)cn3)n2)C1  remaining binding (KIT D816V; cell-free assay; competition with immobilised ligand; 1 µM): 100%
CNC(=O)[C@@H]1CC[C@@H](n2c(-c3ccc4cnccc4c3)nc3ccc(C(=O)NCc4cccc(C(N)=O)c4)cc32)C1  remaining binding (KIT autoinhibited; binding; competition with immobilised ligand; 1 µM): 100%
O=C(c1ccc(Nc2ncc(Cl)c(-c3ccc(Cl)s3)n2)cc1)N1CCC(N2CCCC2)CC1  remaining binding (KIT D816H; binding; competition with immobilised ligand; 1 µM): 7.7%
CCN1CCN(Cc2ccc(C(=O)Nc3ccc(C)c(Oc4ccc5c(c4)CC(=O)N5)c3)cc2C(F)(F)F)CC1  remaining binding (KIT A829P; binding; competition with immobilised ligand; 1 µM): 100%
C[C@@H](c1ccc(-n2cnc3c(N)ncnc32)cc1)N1CCc2nn(C)c(Cc3ccccc3)c2C1=O  remaining binding (KIT V559D; binding; competition with immobilised ligand; 0.1 µM): 32%
O=C(NCC1CCOCC1)c1n[nH]cc1NC(=O)c1c(F)cccc1F  remaining binding (KIT L576P; binding; competition with immobilised ligand; 1 µM): 100%
N#Cc1ccccc1CSc1nnc2c(n1)[nH]c1ccccc12  remaining binding (KIT; binding; competition with immobilised ligand; 10 µM): 100%
Cc1nc(NC(=O)N2CCC[C@H]2C(N)=O)sc1-c1ccnc(C(C)(C)C(F)(F)F)c1  remaining binding (KIT; binding; competition with immobilised ligand; 10 µM): 100%
CN(C)c1nccc(-c2cnc3ncccn23)n1  remaining binding (KIT T670I/V559D; binding; 1 µM): 92%
C[C@@]1(Cc2ccc(C#N)cc2)C(=O)N(c2cc(Cl)cc(Cl)c2)c2ncc(C(=O)NC3(c4nc(C5CCC5)no4)CC3)n21  remaining binding (KIT V559D; cell-free assay; competition with immobilised ligand; 1 µM): 99%
C[C@@H]1CCN(c2nccc(-c3cnn4ncccc34)n2)C1  remaining binding (KIT; binding; 1 µM): 100%
COc1ccc2c(O[C@@H]3C[C@H]4C(=O)N[C@]5(C(=O)O)CC5/C=C\CCCCC[C@H](NC(=O)OC5CCCC5)C(=O)N4C3)cc(-c3csc(NC(=O)C(C)C)n3)nc2c1C (stereo partly shown)  remaining binding (KIT T670I/V559D; cell-free assay; competition with immobilised ligand; 1 µM): 76%
c1cncc(-c2cccc(Nc3nccc(NC4CCCCC4)n3)c2)c1  remaining binding (KIT D816H; binding; competition with immobilised ligand; 10 µM): 13%
O=C(c1ccc(Nc2ncc(Cl)c(-c3cc4ccccc4s3)n2)cc1)N1CCC(N2CCCC2)CC1  remaining binding (KIT T670I/V559D; binding; competition with immobilised ligand; 1 µM): 17%
CN1CCN(c2ccc(Nc3nccc(-c4ccccc4)n3)cc2C(F)(F)F)CC1  remaining binding (KIT D816H; binding; 10 µM): 17%
CC(=O)N1CCC(c2ccc(C(=O)NC3=NCCN3)cc2C(F)(F)F)CC1  remaining binding (KIT D816V; cell-free assay; competition with immobilised ligand; 1 µM): 91%
COc1cnc(Nc2cccc(S(N)(=O)=O)c2)nc1N1CCN(c2ccccc2)C(=O)C1  remaining binding (KIT D816V; binding; competition with immobilised ligand; 1 µM): 90%
Cc1c(C(=O)O)cc(-c2ccc(C3CCNCC3)cc2)c2ccc(-c3ccc(C(F)(F)F)cc3)cc12  remaining binding (KIT V559D; binding; competition with immobilised ligand; 1 µM): 100%
Cc1cnc(Nc2ccc(C(=O)N3CCC(N4CCCC4)CC3)cc2)nc1-c1cc2ccccc2s1  remaining binding (KIT V559D; binding; competition with immobilised ligand; 1 µM): 0.6%
CCCOc1ccc([C@H]2[C@H](C(=O)O)[C@@H](c3ccc4c(c3)OCO4)CN2CC(=O)Nc2c(CC)cccc2CC)cc1  remaining binding (KIT V559D/V654A; cell-free assay; competition with immobilised ligand; 1 µM): 98%
O=C(NCCCN1CCOCC1)c1ccc(Nc2nccc(-c3cc4ccccc4s3)n2)cc1  remaining binding (KIT D816H; binding; competition with immobilised ligand; 1 µM): 20%
CN1CCN(c2ccc(Nc3nccc(-c4cccc([N+](=O)[O-])c4)n3)cc2C(F)(F)F)CC1  remaining binding (KIT V559D/V654A; binding; 10 µM): 0%
O=C(N1CCS(=O)(=O)CC1)N1C[C@H](c2ccc(OC(F)(F)F)cc2)C[C@H](c2nc(C3CC3)no2)C1  remaining binding (KIT V559D/V654A; cell-free assay; competition with immobilised ligand; 1 µM): 100%
Nc1ncc2c(n1)-c1c([nH]c3ccc(C#CC4CC4)cc13)CCCC2  remaining binding (KIT V559D; binding; competition with immobilised ligand; 1 µM): 100%
CN(CCCC(F)(F)F)c1nccc(-c2cnn3ncccc23)n1  remaining binding (KIT autoinhibited; binding; 1 µM): 100%
CC(C)(C)c1ccc(-c2nc(CBr)nn2-c2cccc(O)c2)cc1  remaining binding (KIT D816V; cell-free assay; competition with immobilised ligand; 10 µM): 95%
O=C(c1ccc(Nc2nccc(-c3cc4ccccc4s3)n2)cc1)N1CCC(N2CCCC2)CC1  remaining binding (KIT A829P; binding; competition with immobilised ligand; 1 µM): 31%
CCC(=O)N[C@@H]1CC[C@H](C(=O)N(C)c2ccc(-c3nc4ccccc4o3)cc2)C1  remaining binding (KIT autoinhibited; cell-free assay; competition with immobilised ligand; 1 µM): 93%
COc1ccnn2ncc(-c3ccnc(N(C)C)n3)c12  remaining binding (KIT V559D/V654A; binding; 1 µM): 100%
O=C(NCCCN1CCOCC1)c1ccc(Nc2ncc(Cl)c(-c3ccc(Cl)s3)n2)cc1  remaining binding (KIT T670I/V559D; binding; competition with immobilised ligand; 1 µM): 2.3%
CN(c1nccc(-c2cnn3ncccc23)n1)C1CC1  remaining binding (KIT L576P; binding; 1 µM): 100%
COc1ncc2cc3ccccc3nc2c1C#N  remaining binding (KIT L576P; cell-free assay; competition with immobilised ligand; 5 µM): 100%
CN(C)c1nccc(-c2cnn3ncccc23)n1  remaining binding (KIT A829P; binding; 1 µM): 81%
O=C(Nc1c[nH]nc1C(=O)NC1CCNCC1)c1cc(F)cc(F)c1  remaining binding (KIT V559D; binding; competition with immobilised ligand; 1 µM): 100%
